Shown are actives, neighbours in structure and some others; about 8.9% of the full set was active somewhere.
HSV augment – HSV replication enhancement; HSV replication augmentation in cells, fold increase; maximum fold increase; hit rate 0.005% among 220,000; in the data active = maximum fold increase above about 1.5; inconclusive = no clear call, values can overlap the other calls; tested in PC3 cells
bCat nuc transl – alters nuclear translocation of beta-catenin in HeLa cells; immunofluorescence imaging; nuclear translocation activity, % at 5 µM; hit rate 0.3% among 190,000;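 active = nuclear translocation activity above 50% at 5 µM, with a well cell count of 50 or more; inconclusive = wells under 50 cells across six images, flagged as toxic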;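 also: per-cell ratio of nuclear to cytoplasmic median beta-catenin stain intensity; plate controls were DMSO negative control for no effect and GSK-3 inhibitor IX positive control for full effect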
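Test system: human HeLa cells, endogenous beta-catenin. Times: 24 h compound exposure, 37°C. Measured by: beta-catenin immunofluorescence imaging with DAPI.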
MT stabilize HCS – microtubule stabilizers in HeLa cells. HeLa tubulin immunostaining HCS, 24 h; share of cells brighter than vehicle mean+2SD. % tubulin-high responders, % at 10 µM. hit rate 0.83% among 200,000. AID 2205;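 active = plate Z-score above 3 for both tubulin-high and condensed-nucleus cell shares, with cell loss under 80%, at 10 µM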;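 also: anti alpha tubulin signal scored within the nucleus-defined area of each cell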
Dynein cargo inh – dynein cargo transport inhibition; 3617.4 mouse cells, GR-EGFP nuclear translocation imaging; test concentration mostly 20 µM; stimulated with dexamethasone, 1 µM; active compounds read low; hit rate 0.47% among 220,000; z-score, hits read low;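 active = plate z-score of nuclear minus cytoplasmic receptor signal below a set negative limit, without overly bright fluorescence or cell loss, cut at about -3.5 in these data, passing the limit was not always enough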;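 also: z-score of nuclear minus cytoplasmic ring GR-EGFP intensity difference per well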
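Medium: Induction medium lacking tetracycline, stripped serum | Probe or stimulus: 1.0 µM final dexamethasone stimulus | Schedule: 48 h induction, then 1 h compound, then 30 min agonist, 37 °C | Signal: Automated 10x imaging of fixed Hoechst-stained cells | Evaluation: Per-cell GR-EGFP intensity, nucleus versus surrounding cytoplasmic ring, well-averaged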
Lmaj promast – Leishmania major promastigote growth inhibition. Leishmania major promastigotes, resazurin fluorescence viability. inhibition, % at 10 µM. hit rate 9% among 200,000; in the data active = inhibition above about 50%;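 also: promastigotes grown with compound for 44 hours at 28 °C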
* hit, by the source's call; i = inactive; ? = inconclusive; nt = not tested or not shown.

SMILES	HSV augment	bCat nuc transl	MT stabilize HCS	Dynein cargo inh	Lmaj promast
O=C(Nc1ccc2c(c1)OCO2)N1CCN(C/C=C/c2ccccc2)CC1	i	0	2	-1	74*
Cc1cc(N/N=C/c2cccc(Br)c2)nc2ccccc12	i	0	2	-0.46	61*
CC1=CC(=O)N(c2ccc(C)cc2)C1c1ccc(Cl)cc1 (stereo not given)	i	-6	2	-0.82	61*
Cc1ccc(C(c2nnnn2Cc2ccccc2)N2CCN(Cc3ccccc3)CC2)cc1 (stereo not given)	i	9	2	-0.0049	92*
CCN(CC)CCN(Cc1cc2cc(C)ccc2[nH]c1=O)C(=S)NCc1ccco1	i	2	6	1	61*
COc1cccc(N/C(SC)=C(/C#N)C(N)=O)c1	i	-1	22*	-0.27	-1
CN(CC(=O)NC1CCCCCC1)S(=O)(=O)c1ccccc1	i	-1	4	0.24	-4
Cc1nc2cncc(Br)c2n1C	i	-3	5	-0.27	-4
CCOC(=O)c1sc2nc(NC(=O)COc3ccccc3)sc2c1C	i	-2	3	-0.059	2
O=C(C[n+]1cc(-c2ccccc2)n2c1CCCCC2)c1ccc(Cl)cc1	i	0	5	1.5	70*
O=C(Nc1ccccc1)c1sccc1Oc1ccc([N+](=O)[O-])cc1F	i	-2	5	-0.77	84*
CC1CN(C(=O)N(C)C)CCN1C(=O)N(C)C (stereo not given)	i	0	5	-0.22	-4
CCOc1ccccc1NC(=O)c1ccccc1-c1nc(-c2ccccc2)no1	i	2	32*	0.044	16
COc1cccc(NC(=O)Nc2ccc3c(c2)N(C)C(=O)CS3)c1	i	0	1	0.16	59*
COc1ccc(CN(CCC(c2ccccc2)C2CCOC(C)(C)C2)C(C)=O)cc1 (stereo not given)	i	-3	4	-0.2	83*
Cc1ccccc1C(=O)NC(=S)NCC(=O)c1ccccc1	i	-1	2	-0.38	0
CC/C(O)=C1\C(=O)CCCC1=NCCc1c(C)[nH]c2ccc(C)cc12	i	1	nt	0.88	nt
O=C(COC(=O)c1ccc[nH]c1=O)c1ccc(Cl)s1	i	0	6	-0.59	-7
CCOC(=O)C1=C(C)NC2=C(C(=O)CCC2)C1c1cc(OC)ccc1OC (stereo not given)	i	-3	4	0.52	0
Cc1cc(C)c2c(c1)/C(=C/C(=O)c1ccc(Br)s1)C(=O)N2	i	-4	22	-0.9	100*
CCSC1=C(C#N)C(c2ccc(Cl)cc2)C2=C(CCCC2=O)N1 (stereo not given)	i	1	3	-0.69	95*
Cc1ccc(-c2c[n+](CC(=O)Nc3cc(=O)n(C)c(=O)n3C)c3n2CCC3)cc1	i	-1	4	-0.11	14
Cc1ccc(C)c(OCC(O)CN2CCC(CN3C(=O)c4cccc5cccc(c45)C3=O)CC2)c1 (stereo not given)	i	nt	3	-0.065	100*
Cc1ccc(S(=O)(=O)Nc2cc3c(C(=O)Nc4ccccc4)c(C)oc3c3ccccc23)cc1	i	3	3	-0.54	61*
Cn1c(=O)[nH]c(=O)c2c1nc(SCCN1CCCCC1)n2Cc1ccccc1	i	nt	1	-0.22	99*
SMILES	HSV augment	bCat nuc transl	MT stabilize HCS	Dynein cargo inh	Lmaj promast
COc1cc(/C=N/NC(=O)COc2cccc(F)c2)ccc1OS(=O)(=O)c1ccc(C)cc1	i	nt	2	-0.42	99*
O=c1oc(-c2ccccc2NS(=O)(=O)c2ccc3ccccc3c2)nc2ccccc12	i	2	3	0.24	92*
CCNCc1cc(Cl)c(OCc2ccccc2)c(OCC)c1	i	0	1	-0.64	100*
CCOc1ccc(C(=O)Nc2ccc(NC(=O)c3ccco3)c(Cl)c2)cc1Cl	nt	nt	3	-0.14	-3
O=S(=O)(NCCSc1nc2ccccc2o1)c1ccccc1	i	nt	4	0.94	11
CCCn1c(SCC(=O)N2CCCc3ccccc32)nc2c1c(=O)n(C)c(=O)n2C	nt	0	2	-0.55	2
Cc1ccc(CN2CCN(/N=C/c3ccc(C(=O)O)cc3)CC2)c(C)c1	i	0	3	0.5	6
Cc1ccc(-c2nc(NCCN3CCOCC3)c3ccccc3n2)cc1	i	1	2	-0.91	81*
COC(=O)c1c(NC(NC(C)=O)C(Cl)(Cl)Cl)sc2c1CCCC2 (stereo not given)	i	1	3	1.2	27
CC1CCC(NC(=O)CC(C)(C)Cc2nc3ccccc3c(=O)[nH]2)CC1 (stereo not given)	i	1	2	0.42	3
Cn1c(=O)c2c(SCC(=O)N3CCCc4ccccc43)nc(CC(C)(C)C)nc2n(C)c1=O	nt	-3	9	0.14	52*
Cc1cc(N/N=C/c2ccccc2[N+](=O)[O-])nc(-n2nc(C)cc2C)n1	i	-1	nt	0.91	nt
COc1ccc(NS(=O)(=O)c2cc(C)ccc2C)cc1	i	0	59*	-0.27	0
O=[N+]([O-])c1c(Nc2ccc(O)cc2)cc(N2CCOCC2)c2nonc12	i	0	2	0.32	5
Cc1cccc2cc(CN(Cc3ccco3)C(c3nnnn3CCc3ccccc3)C(C)C)c(=O)[nH]c12 (stereo not given)	i	-2	4	0.079	87*
CC(C)CCn1nnnc1C(c1ccc(F)cc1)N1CCN(C(=O)c2ccco2)CC1 (stereo not given)	i	0	2	0.19	55*
COc1cccc(CNc2nc(-c3cccnc3)nc3ccccc23)c1	i	1	5	-0.81	76*
COc1ccc(N(CC(=O)Nc2ccc3c(c2)OCO3)S(=O)(=O)c2ccccc2)c(OC)c1	i	-2	7	0.3	71*
COc1ccc(OC)c(/C=N/N(C)c2ccccc2)c1	i	nt	4	-0.3	60*
COc1ccc(NC(=S)NC(C)C(c2ccccc2)N2CCOCC2)cc1 (stereo not given)	i	-2	3	-0.043	1
Nc1cc(=O)[nH]c(SCc2ccc(Cl)cc2)n1	i	1	3	-0.69	69*
N=c1c2c(n(Cc3ccc(F)cc3)c3c1CCC3)CCCC2	i	3	2	-0.68	99*
COc1cccc(N/C(SC)=C(/C#N)C(=O)NCc2cccs2)c1	i	0	2	0.76	2
Cc1cc(C)nc(SCC(=O)NNC(=O)c2ccccc2C)n1	i	-2	3	2.1	-5
CCCC(C(=O)NC1CCCC1)N(C(=O)Cn1nnc(-c2ccc(C)o2)n1)c1ccccc1OC (stereo not given)	i	-1	4	0.23	77*
Cc1cc(C(=O)COc2cccnc2[N+](=O)[O-])c(C)n1-c1ccccc1	i	0	3	0.5	51*

Bioassay records: PubChem BioAssay, several laboratories
